Values after ≈ are worked out from the molar mass of the structure shown.
Test system: Mycobacterium tuberculosis
Experiment: Antituberculosis activity against Mycobacterium tuberculosis H37Rv after 4 weeks by agar slant proportion method
Type: functional
Details: for MIC: Mycobacterium tuberculosis, H37Rv, 672 h
In short: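 M. tuberculosis H37Rv inoculated onto drug-containing slants at 105 bacilli per tube, then incubated 4 weeks at 37 °C (proportion method). MIC taken as the lowest concentration of compound giving no visible growth of the inoculated bacilli; reported in μg/mL.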

Compound	MIC	-logMIC
C/C(=N\NC(=S)Nc1ccc(I)cc1)c1ccc([N+](=O)[O-])cc1	> 12.5 µg/mL	–
C/C(=N\NC(=S)Nc1ccc(Br)cc1)c1ccc(Br)cc1	0.8 µg/mL (≈ 1.87 µM)	0.097
C/C(=N\NC(=S)NNc1ccc(C)cc1)c1ccc(Br)cc1	1.56 µg/mL (≈ 4.13 µM)	–
C/C(=N\NC(=S)NNC(=O)c1cccnc1)c1ccc(Br)cc1	6.25 µg/mL (≈ 15.9 µM)	-0.796
C/C(=N\NC(=S)Nc1cccc(Cl)c1Cl)c1ccc([N+](=O)[O-])cc1	> 12.5 µg/mL	–
C/C(=N\NC(=S)Nc1cc(C)ccn1)c1ccc(Br)cc1	0.4 µg/mL (≈ 1.1 µM)	0.398
C/C(=N\NC(=S)Nc1cc(C)ccn1)c1ccc([N+](=O)[O-])cc1	3.12 µg/mL (≈ 9.47 µM)	-0.494
CC(=O)C1(c2ccccc2)CCN(NC(=S)N/N=C(\C)c2ccc(Br)cc2)CC1	0.8 µg/mL (≈ 1.69 µM)	0.097
COc1ccc(NC(=S)N/N=C(\C)c2ccc(Br)cc2)cc1	0.8 µg/mL (≈ 2.11 µM)	0.097
C/C(=N\NC(=S)Nc1cccc(Cl)c1Cl)c1ccc(Br)cc1	0.4 µg/mL (≈ 0.959 µM)	0.398
COc1ccc(NNC(=S)N/N=C(\C)c2ccc(Br)cc2)cc1	1.56 µg/mL (≈ 3.97 µM)	-0.193
C/C(=N\NC(=S)Nc1ccncc1)c1ccc(Br)cc1	> 12.5 µg/mL	–
C/C(=N\NC(=S)Nc1ccccc1F)c1ccc(Br)cc1	3.12 µg/mL (≈ 8.52 µM)	–
C/C(=N\NC(=S)Nc1cccc(C)c1)c1ccc([N+](=O)[O-])cc1	> 12.5 µg/mL	–
C/C(=N\NC(=S)NN)c1ccc(Br)cc1	> 12.5 µg/mL	–
C/C(=N\NC(=S)Nc1ccccc1[N+](=O)[O-])c1ccc(Br)cc1	0.4 µg/mL (≈ 1.02 µM)	0.398
C/C(=N\NC(=S)Nc1ccncc1C)c1ccc(Br)cc1	> 12.5 µg/mL	–
C/C(=N\NC(=S)Nc1ccc(I)cc1)c1ccc(Br)cc1	0.8 µg/mL (≈ 1.69 µM)	0.097
C/C(=N\NC(=S)NN1CCN(c2ccccc2Cl)CC1)c1ccc(Br)cc1	3.12 µg/mL (≈ 6.68 µM)	–
C/C(=N\NC(=S)Nc1ccc(Br)cc1)c1ccc([N+](=O)[O-])cc1	6.25 µg/mL (≈ 15.9 µM)	-0.796
C/C(=N\NC(=S)Nc1ccccc1F)c1ccc([N+](=O)[O-])cc1	> 12.5 µg/mL	–
COc1ccc(NC(=S)N/N=C(\C)c2ccc([N+](=O)[O-])cc2)cc1	> 12.5 µg/mL	–
CC[C@@H](CO)NCCN[C@@H](CC)CO [ETHAMBUTOL]	0.1 µg/mL (≈ 0.489 µM)	–
NNC(=O)c1ccncc1 [ISONIAZID]	0.02 µg/mL (≈ 0.146 µM)	–

Reference: ChEMBL document CHEMBL1156172, “Substituted hydrazinecarbothioamide as potent antitubercular agents: synthesis and quantitative structure-activity relationship (QSAR)” (2010)
